High-throughput results (PubChem BioAssay)
UHRF1 MBD2 ctr: UHRF1 methyl-DNA binding inhibition. Q96T88. UHRF1 binding to methylated oligo, TR-FRET. inhibition, % at 4.4 µM. actives 0.75% (n = 370,000); in the data active = inhibition above about 21%;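 also: UHRF1 SRA domain binding a hemimethylated CpG hairpin DNA probe; 0% = median of test compound wells and 100% = reference inhibitor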
Rin1-Abl PPI inh: blocks binding of human Rin1 to Abl; P00519+Q13671; TR-FRET Rin1/Abl binding, biochemical; inhibition, % at 7.35 µM; actives 0.4% (n = 360,000); AID 588664; in the data active = inhibition above about 5%, passing the limit was not always enough
TDP2 inh: blocks human TDP2 phosphodiesterase activity; recombinant TDP2, T5PNP hydrolysis, p-nitrophenol absorbance 415 nm; inhibition, % at 12.8 µM; actives 0.34% (n = 370,000); AID 720702; O95551;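 active = inhibition above the mean of all tested compounds plus 3 SD, set per campaign, cut at about 25% in these data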;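 also: 0% = DMSO with enzyme and 100% = buffer with substrate but no TDP2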
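Incubation: 2 h at 37 °C; Test system: recombinant human TDP2; Quantity: enzyme 120 nM; Read-out basis: percent inhibition; Medium: 50 mM Tris-HCl pH 7.5 with Mg2+, KCl, DTT, BSA; Repeats: single replicate; Compound: 12.8 µM single point, 1% DMSO; Signal: epi absorbance; Reagent: 5 mM T5PNP chromogenic substrate; Benchmarks: no-enzyme high, DMSO-plus-enzyme low.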
MBD2 inh: inhibitors of human MBD2 binding to methylated oligonucleotide. inhibition, % at 4.4 µM. TR-FRET. Q9UBB5. actives 0.31% (n = 370,000); in the data active = inhibition above about 13%
LEDGF integ inh: blocks HIV-1 LEDGF/p75-dependent DNA integration; inhibition, % at 3.7 µM; AID 743269; TR-FRET IN-LEDGF/p75 DNA integration, Eu/Cy5; actives 0.64% (n = 370,000);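 active = inhibition above the screen-wide mean plus 3 SD, cut at about 13% in these data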;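 also: signal is the Cy5 over europium emission ratio at 671 and 618 nm; 0% = plate median of compound wells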
IN multimer up: HIV-1 integrase multimerization activation, counter-screen; shares compounds with LEDGF integ inh; actives 17% (n = 2,000); TR-FRET HIV-1 integrase multimerization, biochemical; activation, % at 7.7 µM; in the data active = activation above about 8.9%
TRFRET interf: TR-FRET optical interference, LEDGF/p75 integration counter-screen; shares compounds with LEDGF integ inh; TR-FRET optical interference counterscreen, HIV-1 IN multimerization; inhibition, % at 7.7 µM; 2,000 tested, under 10 active; AID 1053135;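 active = inhibition above the mean over all tested compounds plus 3 SD, which no compound reached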;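 also: 0% = integrase with antibodies and DMSO and 100% = antibodies without integrase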
LEDGF integ conf: LEDGF/p75-dependent HIV-1 integration inhibition, confirmation; shares compounds with LEDGF integ inh; TR-FRET LEDGF/p75-dependent HIV-1 integration, biochemical; inhibition, % at 3.7 µM; actives 36% (n = 2,000); in the data active = inhibition above about 14%
* hit, by the source's call. Only some compounds are listed: those with a hit (about 1.9% of all), similar ones and a draw of the others.

For O=C(Nc1ccccc1)/C(=C/c1ccc(F)cc1)NC(=O)c1ccco1 the results were UHRF1 MBD2 ctr 1.5, Rin1-Abl PPI inh 1.3, TDP2 inh -13.5, MBD2 inh 0.1 and LEDGF integ inh 1.9.
`CCCNC(=O)C1(C)CCCN(C(=O)c2cc(C)nn2C(C)(C)C)C1` (configuration not stated) gave UHRF1 MBD2 ctr -0.2, Rin1-Abl PPI inh 0.6, TDP2 inh 2.1, MBD2 inh 6.4, LEDGF integ inh 28.2*, IN multimer up -3.6, TRFRET interf 18.1 and LEDGF integ conf 0.4.
CC(C)C[C@H]1CNC(=O)C(=O)N1C[C@H](Cc1ccc(O)cc1)NC(=O)Cc1ccccc1 was read as UHRF1 MBD2 ctr 3.0, TDP2 inh 3.9, MBD2 inh 4.1, LEDGF integ inh 74.6*, IN multimer up 0.8, TRFRET interf -2.7 and LEDGF integ conf -4.6.
COc1ccc(CN2C[C@]3(C=C(C)Cn4c(=O)n(-c5ccccc5)c(=O)n43)N=C2NC(=O)c2ccccc2)c(OC)c1 was read as UHRF1 MBD2 ctr 0.7, TDP2 inh -2.6, MBD2 inh 3.2 and LEDGF integ inh -3.7.
Cc1cc(C)cc(N(CC(=O)NC2CCC(C)CC2)S(=O)(=O)c2ccc([N+](=O)[O-])cc2)c1 (configuration not stated) was read as UHRF1 MBD2 ctr -2.8, TDP2 inh 4.7, MBD2 inh -4.0 and LEDGF integ inh 1.9.
Screening NC(=O)C1CCN(c2ccnc(Cl)n2)CC1 returned UHRF1 MBD2 ctr 0.4, TDP2 inh -3.4, MBD2 inh -0.4 and LEDGF integ inh 2.8.
O=C(COc1ccccc1[N+](=O)[O-])NCCC1=CCCCC1 was read as UHRF1 MBD2 ctr -1.8, Rin1-Abl PPI inh -2.6, TDP2 inh -1.5, MBD2 inh -2.5, LEDGF integ inh 18.5*, IN multimer up 0.4, TRFRET interf -2.1 and LEDGF integ conf -1.3.
For CCn1c(=O)[nH]c2cc(Cl)c(Cl)cc21 the results were UHRF1 MBD2 ctr 0.1, Rin1-Abl PPI inh -2.6, TDP2 inh 5.9, MBD2 inh 0.8, LEDGF integ inh 16.4*, IN multimer up -2.5, TRFRET interf 12.9 and LEDGF integ conf -1.0.
For CCN(CC)c1ccc(C=Nc2ccc(N(C)C)cc2)c(O)c1 the results were UHRF1 MBD2 ctr 11.1, Rin1-Abl PPI inh 6.7, TDP2 inh 18.6, MBD2 inh -6.5, LEDGF integ inh 33.9*, IN multimer up 12.7*, TRFRET interf -44.7 and LEDGF integ conf 3.6.
CCN(CC)c1cc(Oc2ccccc2)ncn1 was read as UHRF1 MBD2 ctr 0.7, Rin1-Abl PPI inh 2.1, TDP2 inh 5.0, MBD2 inh -3.0, LEDGF integ inh 46.9*, IN multimer up 1.0, TRFRET interf -5.1 and LEDGF integ conf -5.6.
For Cc1ccc(-n2c(SCC(=O)Nc3ccc(Oc4ccccc4)cc3)nnc2-c2cccc(C)c2)cc1 the results were UHRF1 MBD2 ctr 0.5, TDP2 inh 3.4, MBD2 inh 8.4 and LEDGF integ inh -2.2.
For O=C1C2CCCN2C(=S)N1C1CCCCC1 (configuration not stated) the results were UHRF1 MBD2 ctr 1.1, Rin1-Abl PPI inh -0.5, TDP2 inh -3.5, MBD2 inh 4.9 and LEDGF integ inh -5.6.
Screening CCOc1ccc(/C=N/NC(=O)c2ccc(CSc3nc4ccccc4[nH]3)cc2)cc1 returned UHRF1 MBD2 ctr -3.3, Rin1-Abl PPI inh 2.1, TDP2 inh -3.4, MBD2 inh -7.5 and LEDGF integ inh -1.2.
CN(C)S(=O)(=O)N1CCC(CO)(Cc2cccc(C(F)(F)F)c2)CC1 was read as UHRF1 MBD2 ctr -1.8, Rin1-Abl PPI inh -2.4, TDP2 inh -17.9, MBD2 inh -3.1, LEDGF integ inh 32.4*, IN multimer up 0.6, TRFRET interf -3.1 and LEDGF integ conf -6.2.
